# Source: ChEMBL document CHEMBL1121745, “New dimeric analogues of ethidium; synthesis, interaction with DNA, and antitumor activity” (J Med Chem, 1981)
# Experiments:
# L1210 [1] = assay: Inhibition of incorporation of tritiated uridine in the RNA of actively growing L1210 cells; settings: Mus musculus
# L1210 [2] = assay: Inhibition of incorporation of tritiated thymidine in the DNA of actively growing L1210 cells; type: functional, cell-based; settings: Mus musculus
# In short: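 Actively growing L1210 cells are exposed to the drug, dissolved first in Me₂SO (final Me₂SO 1%). Incorporation of tritiated thymidine into DNA or tritiated uridine into RNA is measured. IC₅₀ is the concentration giving 50% reduction in incorporation.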
# B16 [3] = assay: Antitumor activity in mice against melanoma B16 cells at 0.55 uM/kg was expressed as ratio of average survival time; type: functional, Mus musculus
# B16 [4] = assay: Antitumor activity in mice against melanoma B16 cells at 2.2 uM/kg was expressed as ratio of average survival time; type: functional, Mus musculus
# P388 [5] = assay: Antitumor activity in mice against leukemia P388 cells at 1.7 uM/kg was expressed as ratio of average survival time; type: functional, Mus musculus
# In short: (§1)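 Mice bearing P388 leukemia were tested under NCI protocols, with doses given in µmol/kg. Toxicity was evaluated on day 5. Efficacy is reported as T/C, the mean survival time of treated mice divided by that of untreated controls, ×100. Values are usually the average of two tests. A T/C above 120 was taken as activity.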
# B16 [6] = assay: Antitumor activity in mice against melanoma B16 cells at 2.2 uM/kg; type: functional, Mus musculus
# In short: (§2)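 Mouse survival assay run under NCI protocols. Activity is expressed as T/C: average survival time of treated mice over untreated mice × 100. Values are usually the average of two tests. Toxicity is evaluated on day 5. A T/C above 120 is taken as activity.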
# P388 [7] = assay: Antitumor activity in mice against leukemia P388 cells at 0.85 uM/kg was expressed as ratio of average survival time; type: functional, Mus musculus
# In short: as §1
# P388 [8] = assay: Antitumor activity in mice against leukemia P388 cells at 1.7 uM/kg; type: functional, Mus musculus
# In short: as §2
# B16 [9] = assay: Antitumor activity in mice against melanoma B16 cells at 1.1 uM/kg; type: functional, Mus musculus
# In short: as §2
# P388 [10] = assay: Antitumor activity in mice against leukemia P388 cells at 3.4 uM/kg; type: functional, Mus musculus
# In short: as §2
# B16 [11] = assay: Antitumor activity in mice against melanoma B16 cells at 1.1 uM/kg was expressed as ratio of average survival time; type: functional, Mus musculus
# P388 [12] = assay: Antitumor activity in mice against leukemia P388 cells at 0.43 survival time; type: functional, Mus musculus
# In short: as §1
# P388 [13] = assay: Antitumor activity in mice against leukemia P388 cells at 3.4 uM/kg was expressed as ratio average survival time; type: functional, Mus musculus
# In short: as §1
# P388 [14] = assay: Antitumor activity in mice against leukemia P388 cells at 0.85 uM/kg; type: functional, Mus musculus
# In short: as §2
# B16 [15] = assay: Antitumor activity in mice against melanoma B16 cells at 0.55 uM/kg; type: functional, Mus musculus
# In short: as §2
# P388 [16] = assay: Antitumor activity in mice against leukemia P388 cells at 0.43 uM/kg; type: functional, Mus musculus
# In short: as §2
# P388 [17] = assay: Antitumor activity in mice against leukemia P388 cells at 8.9 uM/kg; type: functional, Mus musculus
# In short: as §1
# B16 [18] = assay: Antitumor activity in mice against melanoma B16 cells at 34.2 uM/kg was expressed as ratio of average survival time; type: functional, Mus musculus
# B16 [19] = assay: Antitumor activity in mice against melanoma B16 cells at 17.1 uM/kg was expressed as ratio of average survival time; type: functional, Mus musculus
# P388 [20] = assay: Antitumor activity in mice against leukemia P388 cells at 17.9 survival time; type: functional, Mus musculus
# In short: as §1
# P388 [21] = assay: Antitumor activity in mice against leukemia P388 cells at 8.9 uM/kg was expressed as ratio of average survival time; type: functional, Mus musculus
# In short: as §1
# B16 [22] = assay: Antitumor activity in mice against melanoma B16 cells at 8.6 uM/kg was expressed as ratio of average survival time; type: functional, Mus musculus
# P388 [23] = assay: Antitumor activity in mice against leukemia P388 cells at 4.5 umol/kg; type: functional, Mus musculus
# In short: as §1
# P388 [24] = assay: Antitumor activity in mice against leukemia P388 cells at 4.5 umol/kg was expressed as ratio of average survival time; type: functional, Mus musculus
# In short: as §1
# P388 [25] = assay: Antitumor activity in mice against leukemia P388 cells at 17.9 uM/kg; type: functional, Mus musculus
# In short: as §1
# P388 [26] = assay: Antitumor activity in mice against leukemia P388 cells at 1.7 umol/kg; type: functional, Mus musculus
# In short: as §2
# P388 [27] = assay: Antitumor activity in mice against leukemia P388 cells at 0.86 survival time; type: functional, Mus musculus
# In short: as §1
# P388 [28] = assay: Antitumor activity in mice against leukemia P388 cells at 1.7 umol/kg was expressed as ratio of average survival time; type: functional, Mus musculus
# In short: as §1
# P388 [29] = assay: Antitumor activity in mice against leukemia P388 cells at 0.86 uM/kg; type: functional, Mus musculus
# In short: as §2
# P388 [30] = assay: Antitumor activity in mice against leukemia P388 cells at 0.21 survival time; type: functional, Mus musculus
# In short: as §1
# P388 [31] = assay: Antitumor activity in mice against leukemia P388 cells at 0.22 umol/kg; type: functional, Mus musculus
# In short: as §2
# P388 [32] = assay: Antitumor activity in mice against leukemia P388 cells at 0.11 umol/kg was expressed as ratio of average survival time; type: functional, Mus musculus
# In short: as §1
# P388 [33] = assay: Antitumor activity in mice against leukemia P388 cells at 0.05 umol/kg was expressed as ratio of average survival time; type: functional, Mus musculus
# In short: as §1
# P388 [34] = assay: Antitumor activity in mice against leukemia P388 cells at 0.05 umol/kg; type: functional, Mus musculus
# In short: as §2
# P388 [35] = assay: Antitumor activity in mice against leukemia P388 cells at 0.22 umol/kg was expressed as ratio of average survival time; type: functional, Mus musculus
# In short: as §1
# B16 [36] = assay: Antitumor activity in mice against melanoma B16 cells at 0.17 umol/kg was expressed as ratio of average survival time; type: functional, Mus musculus
# B16 [37] = assay: Antitumor activity in mice against melanoma B16 cells at 0.09 uM/kg was expressed as ratio of average survival time; type: functional, Mus musculus
# B16 [38] = assay: Antitumor activity in mice against melanoma B16 cells at 0.04 uM/kg; type: functional, Mus musculus
# In short: as §2
# P388 [39] = assay: Antitumor activity in mice against leukemia P388 cells at 0.11 umol/kg; type: functional, Mus musculus
# In short: as §2
# B16 [40] = assay: Antitumor activity in mice against melanoma B16 cells at 0.09 uM/kg; type: functional, Mus musculus
# In short: as §2
# B16 [41] = assay: Antitumor activity in mice against melanoma B16 cells at 0.04 uM/kg was expressed as ratio of average survival time; type: functional, Mus musculus
# B16 [42] = assay: Antitumor activity in mice against melanoma B16 cells at 0.16 uM/kg was expressed as ratio of average survival time; type: functional, Mus musculus
# P388 [43] = assay: Antitumor activity in mice against leukemia P388 cells at 1.4 uM/kg was expressed as ratio of average survival time; type: functional, Mus musculus
# P388 [44] = assay: Antitumor activity in mice against leukemia P388 cells at 1.3 uM/kg was expressed as ratio of average survival time; type: functional, Mus musculus
smiles,measurement,setting,value
COc1cccc(-c2c3cc(N)ccc3c3ccc(N)cc3[n+]2C)c1,IC50,L1210 [1],10 µM
same,IC50,L1210 [2],25 µM
C[n+]1c(-c2cccc(OCCOCCOc3cccc(-c4c5cc(N)ccc5c5ccc(N)cc5[n+]4C)c3)c2)c2cc(N)ccc2c2ccc(N)cc21.[Br-].[Br-],T/C,B16 [3],109%
same,IC50,L1210 [1],16 µM
same,T/C,B16 [4],142%
same,T/C,P388 [5],156%
same,T/C,B16 [6],142
same,T/C,P388 [7],132%
same,T/C,P388 [8],28
same,T/C,B16 [9],127
same,T/C,P388 [10],39
same,IC50,L1210 [2],187 µM
same,T/C,B16 [11],127%
same,T/C,P388 [12],124%
same,T/C,P388 [13],152%
same,T/C,P388 [14],37
same,T/C,B16 [15],109
same,T/C,P388 [16],20
CC[n+]1c(-c2ccccc2)c2cc(N)ccc2c2ccc(N)cc21.[Cl-],IC50,L1210 [1],11 µM
same,T/C,P388 [17],18
same,T/C,B16 [18],135%
same,T/C,B16 [19],112%
same,T/C,P388 [20],149%
same,T/C,P388 [21],150%
same,T/C,B16 [22],108%
same,IC50,L1210 [2],31 µM
same,T/C,P388 [23],10
same,T/C,P388 [24],135%
same,T/C,P388 [25],24
C[n+]1c(-c2cccc(OCCCCCCCCCCOc3cccc(-c4c5cc(N)ccc5c5ccc(N)cc5[n+]4C)c3)c2)c2cc(N)ccc2c2ccc(N)cc21.[Cl-].[Cl-],IC50,L1210 [1],0.3 µM
same,T/C,P388 [26],33
same,T/C,P388 [27],160%
same,T/C,P388 [28],158%
same,T/C,P388 [29],15
same,IC50,L1210 [2],1.7 µM
same,T/C,P388 [12],156%
same,T/C,P388 [30],141%
C[n+]1c(-c2cccc(OCCCCCCCOc3cccc(-c4c5cc(N)ccc5c5ccc(N)cc5[n+]4C)c3)c2)c2cc(N)ccc2c2ccc(N)cc21.[Br-].[Br-],T/C,P388 [31],40
same,IC50,L1210 [1],0.6 µM
same,T/C,P388 [32],126%
same,T/C,P388 [33],120%
same,T/C,P388 [34],5
same,T/C,P388 [35],120%
same,T/C,B16 [36],138%
same,T/C,B16 [37],136%
same,T/C,B16 [38],116
same,T/C,P388 [39],13
same,T/C,B16 [40],136
same,IC50,L1210 [2],12 µM
same,T/C,B16 [41],116%
same,T/C,B16 [42],134%
COc1cccc2c1C(=O)c1c(O)c3c(c(O)c1C2=O)C[C@@](O)(C(C)=O)C[C@@H]3O[C@H]1C[C@H](N)[C@H](O)[C@H](C)O1 [DAUNORUBICIN],T/C,P388 [43],160
COc1cccc2c1C(=O)c1c(O)c3c(c(O)c1C2=O)C[C@@](O)(C(=O)CO)C[C@@H]3O[C@H]1C[C@H](N)[C@H](O)[C@H](C)O1 [DOXORUBICIN],T/C,P388 [44],197
